In ChEMBL document CHEMBL4422693, “Antifungal Phenylpropanoid Glycosides from Lippia rubella” (J Nat Prod, 2019):
In brackets after ≈: the same amount, converted by molar mass.

Tests used:
Candida albicans = experiment: Antimicrobial activity against Candida albicans ATCC 10231 after 48 hrs by microbroth dilution method; assay type: functional; conditions: ATCC 10231, 48 h
Outline: (§1)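 CLSI M27-A broth microdilution. Fungi at 10^6 cells/mL were grown in fresh BHI medium with samples at 1 pg/mL to 1 mg/mL, at 37 °C for 48 h. Growth was read daily by visible turbidity. MIC was the lowest concentration preventing growth. Inhibition was confirmed with resazurin (5 mg/100 mL PBS, pH 7.2) after a further 3 h at 37 °C. Amphotericin B was the positive control.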

Candida parapsilosis [1] = experiment: Antifungal activity against Candida parapsilosis ATCC 22019 after 48 hrs by micro broth dilution method; conditions: Lodderomyces parapsilosis, ATCC 22019, 48 h
Cryptococcus neoformans [2] = experiment: Antifungal activity against Cryptococcus neoformans isolate T1444 after 48 hrs by micro broth dilution method; assay type: functional; conditions: isolate T1444, 48 h; outline: as §1
Cryptococcus neoformans [3] = experiment: Antifungal activity against Cryptococcus neoformans ATCC 24067 after 48 hrs by micro broth dilution method; assay type: functional; conditions: ATCC 24067, 48 h; outline: as §1
[4] = Hemolytic activity in human RBC after 1 hr by spectrophotometric method; assay type: ADME, cell-based, Erythrocyte; conditions: human red blood cells (erythrocytes)
Outline: (§2)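 Sample solutions (2000 to 15.6 μg/mL before mixing) were incubated with a 4% human O+ erythrocyte suspension in PBS (1:4 by volume) for 1 h at 37 °C. PBS was then added, and lysis was read at 590 nm. PBS served as the negative control and water as the positive control.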

Erythrocyte = experiment: Hemolytic activity in human RBC at MIC after 1 hr by spectrophotometric method; assay type: ADME, cell-based; outline: as §2
Cryptococcus neoformans [5] = experiment: Antifungal activity against Cryptococcus neoformans isolate T1444 assessed as FIC index after 48 hrs in presence of amphotericin B by micro broth dilution method; assay type: functional
Outline: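 Checkerboard dose matrix in microplates. Sample and amphotericin B were each used below their single-agent MICs. Inoculum was 10^3 cells/mL, incubated at room temperature for 48 h. Growth was read visually and confirmed with resazurin. FIC for each agent is the MIC in combination divided by the MIC alone, and FICindex is the sum of the two FICs. Synergy is <0.5, additive is >0.5 to ≤1, and antagonism is >4.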

Candida parapsilosis [6] = experiment: Antifungal activity against Candida parapsilosis ATCC 22019 after 24 hrs by micro broth dilution method; assay type: functional; conditions: Lodderomyces parapsilosis, ATCC 22019, 24 h

Compound | MIC (Candida albicans) | MIC (Candida parapsilosis [1]) | MIC (Cryptococcus neoformans [2]) | MIC (Cryptococcus neoformans [3]) | HC50 at 1 h [4] | Activity (Erythrocyte) | fractional inhibitory concentration index (FICI) (Cryptococcus neoformans [5]) | MIC (Candida parapsilosis [6])
C[C@@H]1O[C@@H](O[C@@H]2[C@@H](O)[C@H](OCCc3ccc(O)c(O)c3)O[C@H](CO)[C@H]2OC(=O)/C=C/c2ccc(O)c(O)c2)[C@H](O)[C@H](O)[C@H]1OC(=O)/C=C/c1ccc(O)c(O)c1 | > 125 µg/mL | 125 µg/mL (≈ 159 µM) | 15.6 µg/mL (≈ 19.8 µM) | – | – | – | – | –
C[C@@H]1[C@H](O)[C@@H](C)/C=C/C=C/C=C/C=C/C=C/C=C/C=C/[C@H](O[C@@H]2O[C@H](C)[C@@H](O)[C@H](N)[C@@H]2O)C[C@@H]2O[C@](O)(C[C@@H](O)C[C@@H](O)[C@H](O)CC[C@@H](O)C[C@@H](O)CC(=O)O[C@H]1C)C[C@H](O)[C@H]2C(=O)O [AMPHOTERICIN B] | 0.25 µg/mL (≈ 0.271 µM) | 0.125 µg/mL (≈ 0.135 µM) | 0.125 µg/mL (≈ 0.135 µM) | 0.125 µg/mL (≈ 0.135 µM) | – | – | – | –
C[C@@H]1O[C@@H](OC[C@H]2O[C@@H](OCCc3ccc(O)c(O)c3)[C@H](O)[C@@H](O)[C@@H]2OC(=O)/C=C/c2ccc(O)c(O)c2)[C@H](O)[C@H](O)[C@H]1O [FORSYTHIASIDE] | > 125 µg/mL | > 125 µg/mL | 31.2 µg/mL (≈ 50 µM) | 31.2 µg/mL (≈ 50 µM) | 1000 µg/mL | Non-Toxic | 0.5 | –
C[C@@H]1O[C@@H](O[C@@H]2[C@@H](O)[C@H](OCCc3ccc(O)c(O)c3)O[C@H](CO)[C@H]2OC(=O)/C=C/c2ccc(O)cc2)[C@H](O)[C@H](OC(=O)/C=C/c2ccc(O)c(O)c2)[C@H]1O | > 125 µg/mL | – | 125 µg/mL (≈ 162 µM) | – | – | – | – | > 125 µg/mL
C[C@@H]1O[C@@H](OC[C@H]2O[C@@H](OCCc3ccc(O)c(O)c3)[C@H](O)[C@@H](O[C@@H]3O[C@@H](C)[C@H](O)[C@@H](O)[C@H]3O)[C@@H]2OC(=O)/C=C/c2ccc(O)c(O)c2)[C@H](O)[C@H](O)[C@H]1O [POLIUMOSIDE] | > 125 µg/mL | > 125 µg/mL | 62.5 µg/mL (≈ 81.1 µM) | – | – | – | – | –
C[C@@H]1O[C@@H](O[C@@H]2[C@@H](O)[C@H](OCCc3ccc(O)c(O)c3)O[C@H](COC(=O)/C=C/c3ccc(O)c(O)c3)[C@H]2O)[C@H](O)[C@H](O)[C@H]1O [ISOACTEOSIDE] | – | – | > 125 µg/mL | – | – | – | – | –
COc1ccc(-c2cc(=O)c3c(O)cc(O[C@@H]4O[C@H](CO[C@@H]5O[C@@H](C)[C@H](O)[C@@H](O)[C@H]5O)[C@@H](O)[C@H](O)[C@H]4O)cc3o2)cc1 [ACACIIN] | > 125 µg/mL | > 125 µg/mL | 125 µg/mL (≈ 211 µM) | – | – | – | – | –
C[C@@H]1O[C@@H](O[C@@H]2[C@@H](O)[C@H](OCCc3ccc(O)c(O)c3)O[C@H](CO)[C@H]2OC(=O)/C=C/c2ccc(O)c(O)c2)[C@H](O)[C@H](O)[C@H]1O [ACETOSIDE] | > 125 µg/mL | 125 µg/mL (≈ 200 µM) | 62.5 µg/mL (≈ 100 µM) | 62.5 µg/mL (≈ 100 µM) | 1000 µg/mL | Non-Toxic | 0.72 | –
